Compound activity deposited in PubChem BioAssay by Broad Institute.
Rows were chosen to be rich in hits. Some 2.1% of all compounds tested hit in one or more screens of this group.
FGF22 binding – binders of recombinant human FGF22 by thermal shift. Q9HCT0. SYPRO orange fluorescence; percent of sucrose octasulfate shift, DMSO zero. activity (Tm shift, normalised), % at 9.99 µM. hit rate 1.5% among 340,000. AID 651658;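 active means mean Tm shift, scaled 0 neutral to 100 positive control, at about 1.3% or above, every replicate too, limit read from the data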
Target sequence (Q9HCT0 whole entry, looked up): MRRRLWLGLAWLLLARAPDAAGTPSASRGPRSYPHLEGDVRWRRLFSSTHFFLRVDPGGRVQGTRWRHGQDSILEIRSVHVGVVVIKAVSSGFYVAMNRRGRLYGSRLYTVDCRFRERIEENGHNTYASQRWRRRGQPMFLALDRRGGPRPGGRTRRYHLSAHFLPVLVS
PDI turbidity – PDI (human) enzyme inhibition; P07237; PDI insulin aggregation turbidity, A650, 90 min; inhibition, % at 10 µM; hit rate 0.052% among 350,000; AID 588391;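 active means mean inhibition across replicates of 30% or more, whatever share of single replicates reach that level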
Target sequence (P07237 whole entry, looked up): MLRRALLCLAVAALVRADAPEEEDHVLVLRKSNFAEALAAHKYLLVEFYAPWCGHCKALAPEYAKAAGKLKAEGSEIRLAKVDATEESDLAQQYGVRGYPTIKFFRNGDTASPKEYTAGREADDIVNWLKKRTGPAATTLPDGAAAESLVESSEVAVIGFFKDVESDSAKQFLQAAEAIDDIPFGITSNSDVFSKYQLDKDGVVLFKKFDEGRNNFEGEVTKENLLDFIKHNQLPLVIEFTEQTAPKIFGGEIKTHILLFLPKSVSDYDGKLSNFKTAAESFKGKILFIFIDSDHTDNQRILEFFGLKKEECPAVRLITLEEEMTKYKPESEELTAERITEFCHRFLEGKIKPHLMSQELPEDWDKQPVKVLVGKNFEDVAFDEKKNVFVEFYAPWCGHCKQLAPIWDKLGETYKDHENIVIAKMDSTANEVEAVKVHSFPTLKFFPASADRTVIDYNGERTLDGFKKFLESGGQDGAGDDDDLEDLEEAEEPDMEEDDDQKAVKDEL
ERp5 inh – blocks human ERp5 reductase activity on insulin; Q15084; ERp5 insulin aggregation, absorbance 650 nm, 90 min; inhibition, % at 9.99 µM; hit rate 0.05% among 350,000; AID 651711;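 active means mean replicate inhibition above about 25%, with every replicate also reaching it, limit read from the data, passing the limit was not always enough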
ARNT TACC3 PPI – ARNT/TACC3 interaction disruption. Q9Y6A5. AlphaScreen His-ARNT PAS-B/GST-TACC3 binding, luminescence; TACC3 fragment carries E629A point mutation. inhibition, % at 9.99 µM. hit rate 0.66% among 390,000. AID 623870;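 active means mean inhibition of replicates at least 50% and at least half of replicates each reaching 50%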
FN deposit inh – fibronectin deposition inhibition. inhibition, % at 12.6 µM. hit rate 0.086% among 350,000. AH1F fibroblasts, Alexa488-fibronectin deposition fluorescence, overnight;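 active means mean inhibition across replicates of 30% or more, regardless of how many single replicates reach that level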
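Material – AH1F fibroblast monolayer, labelled fibronectin deposition · Reagent – labelled fibronectin 24 nM · Timing – 1 h adhesion, overnight exposure · Measured by – fluorescence at 485 nm excitation, 525 nm emission · Read-out – inhibition of fibronectin deposition signal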
MLL AF4-AF9 inh – inhibitors of human MLL-AF4/AF9 interaction. hit rate 0.47% among 350,000. P42568. AlphaScreen, biotin-AF4 peptide binding to FLAG-AF9. inhibition, % at 10 µM. AID 651704;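 active means every replicate reaching a set inhibition limit, whatever the replicate mean, cut at about 25% in these data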
Of the large screens only hits and unclear results are named; the others gave an inactive call.

CCn1ccc(C(=O)NC2C(=O)N3C(C(=O)O)=C(C)CSC23)n1 (centres undefined)	none (no result: FGF22 binding, ERp5 inh, FN deposit inh, MLL AF4-AF9 inh)
Cc1cccc(-c2c3c(=O)n(C)c(=O)n(C)c3cn2-c2ccccc2O)c1	none (no result: FGF22 binding, ERp5 inh, FN deposit inh, MLL AF4-AF9 inh)
O=C(NCc1ccccc1Cl)NCc1ccccc1Cl	MLL AF4-AF9 inh 31.8
C[C@@H]1CN([C@H](C)CO)C(=O)c2cccc(NC(=O)Nc3cccc4ccccc34)c2O[C@@H]1CN(C)S(=O)(=O)c1cn(C)cn1	none (no result: PDI turbidity, ARNT TACC3 PPI)
COc1ccc(CCCc2nnc(SCc3nc4ccccc4c(=O)[nH]3)n2C)cc1C	FGF22 binding 42.9
O=C(NCC[C@@H]1CC[C@@H](NC(=O)c2cnccn2)[C@H](CO)O1)Nc1ccc(F)cc1	none (no result: PDI turbidity)
O=[N+]([O-])c1cc(CN2CCN(c3cccc(C(F)(F)F)c3)CC2)c2cccnc2c1O	FGF22 binding 43, MLL AF4-AF9 inh 36 (no result: PDI turbidity, ARNT TACC3 PPI)
Cc1cc(/C=C2\SC(=S)N(C)C2=O)c(C)n1-c1ccc(O)cc1	PDI turbidity 75
Cc1ccc(C(=O)c2cc(C)sc2N)cc1	FGF22 binding 42.9 (no result: ARNT TACC3 PPI)
CO[C@H]1CN(C)C(=O)c2ccc(NC(=O)c3cccc(Oc4ccccc4)c3)cc2OC[C@@H](C)NC[C@@H]1C	none (no result: PDI turbidity, FN deposit inh)
CC=Cc1ccc2n(c1=O)C[C@@H]1[C@@H](CO)[C@H](C(=O)Nc3ccc(-c4ccccc4)cc3)[C@H]2N1CC (mixture of isomers)	none (no result: PDI turbidity, ARNT TACC3 PPI, FN deposit inh)
C[C@@H]1CCCCO[C@H](CN(C)S(=O)(=O)c2ccccc2)[C@H](C)CN([C@@H](C)CO)C(=O)c2cc(NS(=O)(=O)c3cn(C)cn3)ccc2O1	none (no result: PDI turbidity)
CC(C)n1nc(C(=O)Nc2nc3ccccc3[nH]2)c2ccccc2c1=O	none
COc1ccccc1N1CCN(C(=O)C(=O)N/N=C/c2cccc(O)c2)CC1	PDI turbidity 36 (no result: FGF22 binding, ERp5 inh, MLL AF4-AF9 inh)
O=c1c2ccccc2nc2c3ccccc3c(NCCN3CCOCC3)nn12	none (no result: FGF22 binding, PDI turbidity, ERp5 inh, ARNT TACC3 PPI, MLL AF4-AF9 inh)
O=C(Nc1ccccc1C(=O)O)c1cc(S(=O)(=O)Nc2ccccc2)ccc1Cl	FGF22 binding 2.8
O=C(NC(=S)N1CCN(c2nc(-c3ccccc3)cs2)CC1)c1cncc(Br)c1	FGF22 binding 43.3
CCOc1ccc(N=c2scc(-c3ccccc3)n2CCO)cc1	none (no result: FN deposit inh)
O=C(Nc1ccc(N2CCCC2)cc1)C(Cl)c1ccccc1 (centres undefined)	ARNT TACC3 PPI active (no result: FGF22 binding, ERp5 inh, FN deposit inh, MLL AF4-AF9 inh)
CCOc1ccc(CN2CCNC(=O)C2CC(=O)N(C)C2CCCCC2)cc1 (centres undefined)	none
CCOc1cc(/C=N/NC(=O)c2cccnc2)cc(Br)c1OCC(N)=O	FGF22 binding 44
NS(=O)(=O)c1ccc(-c2ccc(/C=C3\NC(=S)NC3=O)o2)cc1	ARNT TACC3 PPI 58
C[C@@H]1CCCCO[C@@H](CN(C)C(=O)Nc2ccc(C(F)(F)F)cc2)[C@@H](C)CN([C@H](C)CO)C(=O)c2cc(NC(=O)Nc3ccc(F)cc3)ccc2O1	none (no result: PDI turbidity, ARNT TACC3 PPI)
CC(C)CC#Cc1cnc2c(c1)C(=O)N([C@H](C)CO)C[C@H](C)[C@H](CN(C)C(=O)Cc1ccncc1)O2	none (no result: PDI turbidity, FN deposit inh)
CO[C@H]1CN(C)C(=O)c2ccc(NC(=O)Nc3cc(F)ccc3F)cc2OC[C@@H](C)NC[C@H]1C	none (no result: PDI turbidity)
Cc1ccsc1/C=C1/NC(=O)N(Cc2ccc(F)cc2)C1=O	FGF22 binding 43 (no result: ARNT TACC3 PPI)
CC(C)CN(C(=O)CSc1nn(-c2ccc(Cl)cc2)c(=S)s1)C1CCS(=O)(=O)C1 (centres undefined)	ARNT TACC3 PPI 36
CCn1ncc(Br)c1C(=O)Nc1ccccc1OC	FGF22 binding 44.0
CN1CCN(C(=O)C[C@@H]2CC[C@H]3[C@@H](COC[C@H](O)CN3S(=O)(=O)c3cccc(Cl)c3)O2)CC1	none (no result: PDI turbidity)
O=C(Cc1ccccc1[N+](=O)[O-])NCc1ccncc1	none (no result: FGF22 binding)
CC(=O)c1ccc(NC(=S)NN2C(C)CCCC2C)cc1 (centres undefined)	FGF22 binding 43.3
Cc1ccc(S(=O)(=O)N(C)C[C@H]2Oc3ccc(NC(=O)Nc4ccc(F)cc4)cc3C(=O)N([C@H](C)CO)C[C@H]2C)cc1	none (no result: PDI turbidity, FN deposit inh)
CCCc1cn(CC[C@@H]2CC[C@H](NC(=O)Cc3cccnc3)[C@@H](CO)O2)nn1	none (no result: PDI turbidity)
COc1ccc2c3c(n(C)c2c1)[C@H](CO)N(C(=O)CC1CC1)CC31CN(C(=O)C2CCC2)C1	none (no result: PDI turbidity, ARNT TACC3 PPI, FN deposit inh)
CCOc1cc(Br)cc(/C=N/NC(=O)c2cccnc2)c1O	ARNT TACC3 PPI 56
O=C(Nc1ccc2c(c1)[C@@H]1C[C@H](CC(=O)N3CCCCC3)O[C@@H](CO)[C@@H]1O2)C1CCC1	none (no result: PDI turbidity)
Cc1ccc(OCC(=O)Nc2ccc(N3CCN(S(C)(=O)=O)CC3)cc2)cc1	FGF22 binding 43.2
CCN(CC)c1ccc(/C=N/Nc2nc(C)cc(=O)[nH]2)c(O)c1	ARNT TACC3 PPI 64
COc1ccccc1C(=O)NCC1(c2ccccc2)CCCC1	FGF22 binding 43
Cc1ccc2nc(SCc3nc4cc(Cl)ccc4c(=O)[nH]3)[nH]c2c1	FGF22 binding 43
O=C1N[C@@H](c2ccccc2)COCc2cn(nn2)CC[C@H]1Cc1ccc(-c2ccccc2)cc1	none (no result: FGF22 binding, PDI turbidity, ERp5 inh, ARNT TACC3 PPI, MLL AF4-AF9 inh)
COc1ccc(-c2ccc3n(c2=O)C[C@H]2[C@H](CO)[C@@H](C(=O)N(C)C)[C@@H]3N2Cc2ccncc2)cc1	none (no result: PDI turbidity, FN deposit inh)
Cc1csc2nc3cc(C(N)=O)ccc3c(=O)n12	MLL AF4-AF9 inh 54.5 (no result: FN deposit inh)
CC(CCCC(C)(C)O)NC(=O)c1ccc(OC2CCN(C(=O)C3CC3)CC2)cc1 (centres undefined)	FGF22 binding 43
O=C(/C=C/c1ccccc1Cl)Nc1cccc(S(=O)(=O)NC2=NCCCCC2)c1	none (no result: FGF22 binding, ERp5 inh, MLL AF4-AF9 inh)
O=C(/C=C/c1ccccc1[N+](=O)[O-])N1CCCCC1	FGF22 binding 43 (no result: ARNT TACC3 PPI)
CCCCN(CC)CCCNC(=S)Nc1ccc2nc(N3CCN(CC)CC3)cc(C)c2c1	none
C[C@H]1CN([C@@H](C)CO)C(=O)c2cc(C3=CCCCC3)cnc2O[C@@H]1CN(C)C(=O)C1CCOCC1	none (no result: PDI turbidity)
CC(C)NC(=O)N[C@@H]1CC[C@H](CC(=O)NCc2ccc(Oc3ccccc3)cc2)O[C@H]1CO	ARNT TACC3 PPI 46 (no result: PDI turbidity)
COC(=O)C1CCN(C(=O)Cc2ccccc2OC)CC1	FGF22 binding 43
COCCNC(=S)Nc1ccc2nc(N3CCN(C)CC3)cc(C)c2c1	none
Cc1ccc2nc(Cl)c(/C=N/Nc3nc(C)cc(C)n3)c(=O)n2c1	ARNT TACC3 PPI 46
CC1CCc2c(sc3ncn(Cc4ccc(C(=O)O)cc4)c(=O)c23)C1 (centres undefined)	FGF22 binding 43
C[C@@H]1CCCCO[C@H](CN(C)S(=O)(=O)c2cccs2)[C@@H](C)CN([C@@H](C)CO)C(=O)c2cc(NS(=O)(=O)c3cccs3)ccc2O1	none (no result: PDI turbidity, ARNT TACC3 PPI)
C[C@H](CO)N1C[C@H](C)[C@@H](CN(C)Cc2ccc3c(c2)OCO3)Oc2ncc(/C=C/c3ccccc3)cc2C1=O	MLL AF4-AF9 inh 26.2 (no result: PDI turbidity)
COc1ccc(NC(=O)c2ccc(-c3ccc(OC)cc3)s2)cc1	FGF22 binding 43
Nc1[nH]ncc1-c1ccc(F)cc1	none
CCOC(=O)c1cc(C#N)c(SCC(=O)O)[nH]c1=O	FGF22 binding 45.0
CCOC(=O)Cn1nc(C(F)F)c(Br)c1C	FGF22 binding 44
O=C(Cc1cccnc1)N[C@H]1CC[C@@H](CCNS(=O)(=O)c2ccccc2Cl)O[C@H]1CO	none (no result: PDI turbidity)
CCCn1c(SCC(=O)NC2CCCCC2)nnc1-c1ccccn1	none
